ChEMBL document CHEMBL1221317, “S-benzylisothiourea derivatives as small-molecule inhibitors of indoleamine-2,3-dioxygenase” (Bioorg Med Chem Lett, 2010)
pIC50: −log10 of the molar value. Activity calls are given as the source filed them. No cut-off for these calls is given here.

Experiments:
[1] = target: T1, Indoleamine 2,3-dioxygenase 1 (Homo sapiens, UniProt P14902); test: Inhibition of indoleamine-2,3-dioxygenase
Outline: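 Recombinant IDO, in 50 mM potassium phosphate buffer (pH 6.5) with 20 mM neutralized ascorbic acid, catalase, methylene blue and L-Trp. Incubated at 37 °C for 60 min, then stopped with 30% (w/v) trichloroacetic acid and heated at 50 °C for 15 min. After centrifugation, the supernatant was mixed with 2% (w/v) p-dimethylaminobenzaldehyde in acetic acid to detect kynurenine colorimetrically.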
Target sequence in this assay (P14902 whole entry): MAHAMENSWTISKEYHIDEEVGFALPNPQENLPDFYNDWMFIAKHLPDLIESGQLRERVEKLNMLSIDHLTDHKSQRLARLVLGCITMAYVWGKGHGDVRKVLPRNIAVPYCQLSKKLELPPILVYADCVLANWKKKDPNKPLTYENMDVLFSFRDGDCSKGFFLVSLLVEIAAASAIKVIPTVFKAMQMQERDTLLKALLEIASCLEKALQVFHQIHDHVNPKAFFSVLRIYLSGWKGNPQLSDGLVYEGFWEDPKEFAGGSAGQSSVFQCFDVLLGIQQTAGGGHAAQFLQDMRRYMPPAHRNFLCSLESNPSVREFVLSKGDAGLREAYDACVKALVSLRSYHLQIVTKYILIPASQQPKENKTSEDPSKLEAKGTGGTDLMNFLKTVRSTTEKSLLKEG

[2] = target: T1, Indoleamine 2,3-dioxygenase 1; test: Inhibition of indoleamine-2,3-dioxygenase in human A431 cells assessed as inhibition of IFN-gamma-stimulated kynurenine production; assay type: cell-based, A-431
Outline: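 A431 cells (2.0 × 10⁵ cells/mL) were seeded and grown overnight. Serial DMSO dilutions of compound were added and incubated for 24 h more. Then 7% (v/v) aqueous trichloroacetic acid and 2% (w/v) p-dimethylaminobenzaldehyde in acetic acid (2:5) were added, and the kynurenine-derived yellow colour was read at 460 nm.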
Target sequence in this assay (P14902 whole entry): as above

A-431 = test: Inhibition of indoleamine-2,3-dioxygenase expression in human A431 cells at 10 uM; assay type: functional, cell-based
Outline: (§1)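 A431 cells were precultured for 24 h, given fresh medium, and treated with compound with or without IFN-γ (5 ng/ml). Culture media and cell extracts were then collected. IDO and α-tubulin in the lysates were detected by western blot, and kynurenine concentration was measured in the culture medium.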

[3] = target: T1, Indoleamine 2,3-dioxygenase 1; test: Inhibition of indoleamine-2,3-dioxygenase in human A431 cells assessed as inhibition of IFN-gamma-stimulated kynurenine production at 10 uM; assay type: cell-based; details: A-431; outline: as §1
Target sequence in this assay (P14902 whole entry, looked up): as the sequence (P14902 whole entry) above

Row | Compound | pIC50 [1] | pIC50 [2] | inhibition (A-431) | inhibition [3]
1 | COc1ccc(CS)cc1 | 5.85 | 5.03 |  | 
2 | SCc1ccc(Cl)c(Cl)c1 | 7.00 | 5.96 |  | 
3 | Cc1ccc(CSC(=N)N)cc1 | 4.52 | 5.17 |  | 
4 | OCc1ccc(Cl)cc1 | < 4.00 | < 4.70 |  | 
5 | N=C(N)SCc1ccc(C(=O)O)cc1 | < 4.00 | < 4.70 |  | 
6 | CC(C)c1ccc(CSC(=N)N)cc1 | < 4.00 | < 4.70 |  | 
7 | NCc1ccc(Cl)cc1 | < 4.00 | < 4.70 |  | 
8 | CSC(=N)Nc1ccc(Cl)cc1 | < 4.00 | < 4.70 |  | 
9 | Fc1ccc(CS)cc1 | 5.74 | 5.72 |  | 
10 | CC(C)(C)c1ccc(CSC(=N)N)cc1 | < 4.00 | < 4.70 |  | 
11 | SCc1ccc(Cl)cc1Cl | 5.46 | 5.34 |  | 
12 | NC(=O)NCc1ccc(Cl)cc1 | < 4.00 | < 4.70 |  | 
13 | Sc1ccc(Cl)cc1 | 5.72 | < 4.70 |  | 
14 | CCc1ccc(CSC(=N)N)cc1 | 4.80 | 5.60 |  | 
15 | N=C(N)SCCc1cccc(Cl)c1 | < 4.00 | < 4.70 |  | 
16 | N=C(N)SCc1ccc([N+](=O)[O-])cc1 | 4.96 | 5.66 |  | 
17 | N=C(N)SCc1ccccc1 | 4.21 | < 5.00 |  | 
18 | N=C(N)SCc1ccc(Br)cc1 | 5.89 | 6.10 |  | 
19 | O=S(O)c1ccc(Cl)cc1 | < 4.00 | < 4.70 |  | 
20 | SCc1ccccc1 [BENZENEMETHANETHIOL] | 5.77 | 4.89 |  | 
21 | N=C(N)SCCc1ccc(Cl)cc1 | 4.24 | < 4.70 |  | 

Row | Compound | pIC50 [1] | pIC50 [2] | inhibition (A-431) | inhibition [3]
22 | CSC(=N)NCCc1ccc(Cl)cc1 | < 4.00 | < 4.70 |  | 
23 | N=C(N)SCc1ccc(Cl)cc1 | 5.66 | 6.22 | inactive | Active
24 | Cc1ccc(CS)cc1 | 5.89 | 5.19 |  | 
25 | COc1ccc(CSC(=N)N)cc1 | 4.28 | 5.00 |  | 
26 | N=C(N)SCc1ccc(F)cc1 | 4.89 | 5.70 |  | 
27 | N=C(N)SCCc1ccccc1Cl | < 4.00 | < 4.70 |  | 
28 | C/N=C(\NC)SCc1ccc(Cl)cc1 | 4.68 | < 4.70 |  | 
29 | O=S(=O)(O)c1ccc(Cl)cc1 | < 4.00 | < 4.70 |  | 
30 | CS(=O)(=O)c1ccc(CSC(=N)N)cc1 | < 4.00 | < 5.00 |  | 
31 | N=C(N)SCc1ccccc1Cl | 5.00 | 5.32 |  | 
32 | N#Cc1ccc(CSC(=N)N)cc1 | 4.72 | 5.59 |  | 
33 | SCc1ccccc1Cl | 5.92 | 4.82 |  | 
34 | N=C(N)SCc1ccc(Cl)cc1Cl | 6.40 | 5.96 |  | 
35 | NC(=S)Nc1ccc(Cl)cc1 | < 4.00 | < 4.70 |  | 
36 | SCc1ccc(Cl)cc1 | 5.49 | 5.96 |  | 
37 | NC(=S)NCCc1ccc(Cl)cc1 | 4.00 | < 4.70 |  | 
38 | N=C(N)SCc1cccc(Cl)c1 | 5.34 | 5.85 |  | 
39 | N=C(N)SCc1ccc(Cl)c(Cl)c1 | 4.77 | 5.14 |  | 
40 | N=C(N)SCc1ccc(C(F)(F)F)cc1 | 5.59 | 5.92 |  | 
41 | NCCc1ccc(Cl)cc1 | < 4.00 | < 4.70 |  | 
42 | N=C(N)SCc1ccc(C(=O)c2ccccc2)cc1 | < 4.00 | < 4.70 |  | 
